Measurements taken from ChEMBL document CHEMBL3085773, “A general method for making peptide therapeutics resistant to serine protease degradation: application to dipeptidyl peptidase IV substrates” (J Med Chem, 2013).
Active and inactive are the calls of the source. No cut-off for these calls is given here. Square brackets hold non-standard residues; d marks the D form. Peptide text beside a SMILES is read from it. ξ: configuration not given here. ξTle = CC(C)(C)C(N)C(=O)O

Assays:
[1] = test system: Mus musculus; test: Toxicity in C57BL/6 mouse assessed as effect on food consumption at 1 mg/kg, ip qd administered for 7 days measured every day during compound administration; assay type: organism-based; design: dose 1 mg/kg, route intraperitoneal; conditions: in vivo, 168 h
How it was run: (§1)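 C57BL/6 mice given 1 mg/kg ip once daily for seven days, or vehicle; body weight and per-cage food intake recorded daily; water consumption measured on days 3 and 7.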

[2] = test system: Mus musculus; test: Toxicity in C57BL/6 mouse assessed as change in liver weight at 1 mg/kg, ip qd measured on day 7 by necropsy analysis; assay type: organism-based; design: dose 1 mg/kg, route intraperitoneal; conditions: in vivo
How it was run: (§2)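 C57BL/6 mice dosed ip once daily for seven days at 1 mg/kg or vehicle; necropsy on day 7 after final dose; liver, kidneys, pancreas, heart and brain collected, inspected for gross abnormalities and weighed; twelve animals in study.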

[3] = test system: Mus musculus; test: Toxicity in C57BL/6 mouse assessed as abnormalities in pancreas at 1 mg/kg, ip qd measured on day 7 by necropsy analysis; assay type: organism-based; design: dose 1 mg/kg, route intraperitoneal; conditions: in vivo; how it was run: as §2
[4] = test system: Mus musculus; test: Antidiabetic activity in db/db mouse assessed as reduction of blood glucose level at 0.2 mg/kg, ip measured at 240 mins relative to vehicle-treated control; assay type: functional, organism-based; design: dose 0.2 mg/kg
How it was run: (§3)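 db/db mice given 8 µg/mouse peptide or PBS vehicle ip; fasting blood glucose measured before and at set times after dosing; expressed as percent change from basal FBG; 10 animals per group.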

[5] = test system: Mus musculus; test: Antidiabetic activity in db/db mouse assessed as reduction of blood glucose AUC (0 to 480 mins) at 0.2 mg/kg, ip; assay type: functional, organism-based; design: dose 0.2 mg/kg
[6] = test system: Mus musculus; test: Toxicity in C57BL/6 mouse assessed as abnormalities in kidney at 1 mg/kg, ip qd measured on day 7 by necropsy analysis; assay type: organism-based; design: dose 1 mg/kg, route intraperitoneal; conditions: in vivo; how it was run: as §2
[7] = test system: Mus musculus; test: Toxicity in C57BL/6 mouse assessed as change in kidney weight at 1 mg/kg, ip qd measured on day 7 by necropsy analysis; assay type: organism-based; design: dose 1 mg/kg, route intraperitoneal; conditions: in vivo; how it was run: as §2
[8] = test system: Mus musculus; test: Toxicity in C57BL/6 mouse assessed as abnormalities in heart at 1 mg/kg, ip qd measured on day 7 by necropsy analysis; assay type: organism-based; design: dose 1 mg/kg, route intraperitoneal; conditions: in vivo; how it was run: as §2
[9] = test system: Mus musculus; test: Antidiabetic activity in db/db mouse assessed as reduction of blood glucose level at 0.2 mg/kg, ip after 60 mins relative to vehicle-treated control; assay type: functional; design: scale not given: the % may be the effect or the level left; conditions: route intraperitoneal; how it was run: as §3
[10] = biological target: T1, Dipeptidyl peptidase 4 (Homo sapiens, UniProt P27487); test: Stability of the compound assessed as recombinant human DPP4-mediated compound degradation at 0.1 mM measured after 24 hrs by reverse-phase HPLC/MS analysis; assay type: ADME; conditions: 100 µM
How it was run: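 GLP-1 peptides (0.1 mM) incubated at 37 °C with recombinant human DPP IV in 50 mM HEPES, 0.14 M NaCl, pH 8.0, up to 24 h; acid-quenched samples analysed by RP-HPLC-MS for intact peptide.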

[11] = test system: Mus musculus; test: Toxicity in C57BL/6 mouse assessed as effect on body weight at 1 mg/kg, ip qd administered for 7 days measured every day during compound administration; assay type: organism-based; design: dose 1 mg/kg, route intraperitoneal; conditions: in vivo, 168 h; how it was run: as §1
[12] = test system: Mus musculus; test: Toxicity in C57BL/6 mouse assessed as change in brain weight at 1 mg/kg, ip qd measured on day 7 by necropsy analysis; assay type: organism-based; design: dose 1 mg/kg, route intraperitoneal; conditions: in vivo; how it was run: as §2
[13] = test system: Mus musculus; test: Toxicity in C57BL/6 mouse assessed as effect on water consumption at 1 mg/kg, ip qd administered for 7 days measured on day 3 and day 7; conditions: in vivo, 168 h
[14] = test system: Mus musculus; test: Antidiabetic activity in db/db mouse assessed as reduction of blood glucose level at 0.2 mg/kg, ip after 90 mins relative to vehicle-treated control; assay type: functional; design: scale not given: the % may be the effect or the level left; conditions: route intraperitoneal; how it was run: as §3
[15] = test system: Mus musculus; test: Toxicity in C57BL/6 mouse assessed as change in pancreas weight at 1 mg/kg, ip qd measured on day 7 by necropsy analysis; assay type: organism-based; design: dose 1 mg/kg, route intraperitoneal; conditions: in vivo; how it was run: as §2
[16] = test system: Mus musculus; test: Toxicity in C57BL/6 mouse assessed as abnormalities in brain at 1 mg/kg, ip qd measured on day 7 by necropsy analysis; assay type: organism-based; design: dose 1 mg/kg, route intraperitoneal; conditions: in vivo; how it was run: as §2
[17] = test system: Mus musculus; test: Toxicity in C57BL/6 mouse assessed as abnormalities in liver at 1 mg/kg, ip qd measured on day 7 by necropsy analysis; assay type: organism-based; design: dose 1 mg/kg, route intraperitoneal; conditions: in vivo; how it was run: as §2
[18] = test system: Mus musculus; test: Toxicity in C57BL/6 mouse assessed as change in heart weight at 1 mg/kg, ip qd measured on day 7 by necropsy analysis; assay type: organism-based; design: dose 1 mg/kg, route intraperitoneal; conditions: in vivo; how it was run: as §2
[19] = biological target: DPP4 (dipeptidyl peptidase 4) (Sus scrofa, UniProt P22411); test: Stability of the compound assessed as porcine DPP4-mediated compound degradation measured intact level at 0.1 mM measured at 30 mins by reverse-phase HPLC/MS analysis; assay type: ADME; conditions: pig, read-out: Stability
How it was run: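 Synthetic hexapeptides (0.1 mM) incubated at 37 °C with 10 mU/mL DPP IV purified from porcine kidney in 50 mM HEPES, 0.14 M NaCl, pH 8.0; intact peptide by HPLC-MS, expressed as percent of time-zero value.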

[20] = biological target: alpha-lytic protease (alpha-LP) (Lysobacter enzymogenes, UniProt P00778); test: Stability of the compound assessed as half life of Lysobacter enzymogenes alpha-LP-mediated compound degradation at 0.1 mM by reverse-phase HPLC/MS analysis; assay type: ADME
[21] = biological target: T2, Trypsin (Sus scrofa, UniProt P00761); test: Stability of the compound assessed as half life of porcine pancreatic trypsin-mediated compound degradation at 0.1 mM by reverse-phase HPLC/MS analysis; assay type: ADME; conditions: pig
[22] = biological target: T1, Dipeptidyl peptidase 4; test: Competitive inhibition of human recombinant DPP4 using AP-pNA as substrate preincubated for 30 mins followed by substrate addition measured after 30 mins by spectrophotometric analysis
[23] = biological target: T2, Trypsin; test: Stability of the compound assessed as porcine pancreatic trypsin-mediated compound degradation at 0.1 mM after 8 hrs by reverse-phase HPLC/MS analysis; assay type: ADME; conditions: pig, isolated protein, 100 µM

T1 sequence (P27487 whole entry): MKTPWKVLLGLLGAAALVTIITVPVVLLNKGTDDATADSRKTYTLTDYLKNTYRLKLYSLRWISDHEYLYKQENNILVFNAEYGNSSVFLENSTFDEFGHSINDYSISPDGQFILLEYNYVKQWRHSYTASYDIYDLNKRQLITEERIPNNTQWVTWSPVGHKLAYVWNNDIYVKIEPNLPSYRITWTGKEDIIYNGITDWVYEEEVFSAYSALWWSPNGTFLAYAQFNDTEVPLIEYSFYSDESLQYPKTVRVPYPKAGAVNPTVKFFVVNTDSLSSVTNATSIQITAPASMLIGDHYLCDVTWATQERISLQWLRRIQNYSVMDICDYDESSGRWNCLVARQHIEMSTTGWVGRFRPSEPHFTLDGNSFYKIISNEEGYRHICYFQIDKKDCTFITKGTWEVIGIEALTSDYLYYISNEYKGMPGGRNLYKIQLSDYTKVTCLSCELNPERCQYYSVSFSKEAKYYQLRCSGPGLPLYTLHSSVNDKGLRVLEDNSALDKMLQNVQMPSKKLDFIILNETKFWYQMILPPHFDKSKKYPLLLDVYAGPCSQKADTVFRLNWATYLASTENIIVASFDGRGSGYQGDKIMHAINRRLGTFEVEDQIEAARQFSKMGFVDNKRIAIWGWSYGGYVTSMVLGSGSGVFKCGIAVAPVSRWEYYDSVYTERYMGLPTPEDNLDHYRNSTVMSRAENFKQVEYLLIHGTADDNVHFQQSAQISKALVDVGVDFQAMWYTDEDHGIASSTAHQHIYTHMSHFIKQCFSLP
T2 sequence (P00761 whole entry): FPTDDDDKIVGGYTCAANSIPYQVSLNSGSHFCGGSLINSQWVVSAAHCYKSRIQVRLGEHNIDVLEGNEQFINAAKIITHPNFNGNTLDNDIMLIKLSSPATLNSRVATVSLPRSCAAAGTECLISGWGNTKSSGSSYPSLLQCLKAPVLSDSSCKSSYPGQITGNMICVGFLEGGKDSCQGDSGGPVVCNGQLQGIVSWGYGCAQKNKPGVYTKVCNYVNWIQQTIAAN
Chain of alpha-lytic protease (alpha-LP) (P00778 whole entry): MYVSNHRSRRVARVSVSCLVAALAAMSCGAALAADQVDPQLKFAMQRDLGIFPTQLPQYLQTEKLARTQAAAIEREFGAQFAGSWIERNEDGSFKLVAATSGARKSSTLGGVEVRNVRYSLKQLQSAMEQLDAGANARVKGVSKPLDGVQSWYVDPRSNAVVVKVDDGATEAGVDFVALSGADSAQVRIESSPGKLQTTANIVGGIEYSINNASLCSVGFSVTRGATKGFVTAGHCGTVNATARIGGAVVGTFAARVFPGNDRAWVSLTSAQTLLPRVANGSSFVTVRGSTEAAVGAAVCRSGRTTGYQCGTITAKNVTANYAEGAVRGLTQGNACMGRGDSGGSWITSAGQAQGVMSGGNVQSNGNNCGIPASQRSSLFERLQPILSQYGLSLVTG
Chain of DPP4 (dipeptidyl peptidase 4) (P22411 whole entry): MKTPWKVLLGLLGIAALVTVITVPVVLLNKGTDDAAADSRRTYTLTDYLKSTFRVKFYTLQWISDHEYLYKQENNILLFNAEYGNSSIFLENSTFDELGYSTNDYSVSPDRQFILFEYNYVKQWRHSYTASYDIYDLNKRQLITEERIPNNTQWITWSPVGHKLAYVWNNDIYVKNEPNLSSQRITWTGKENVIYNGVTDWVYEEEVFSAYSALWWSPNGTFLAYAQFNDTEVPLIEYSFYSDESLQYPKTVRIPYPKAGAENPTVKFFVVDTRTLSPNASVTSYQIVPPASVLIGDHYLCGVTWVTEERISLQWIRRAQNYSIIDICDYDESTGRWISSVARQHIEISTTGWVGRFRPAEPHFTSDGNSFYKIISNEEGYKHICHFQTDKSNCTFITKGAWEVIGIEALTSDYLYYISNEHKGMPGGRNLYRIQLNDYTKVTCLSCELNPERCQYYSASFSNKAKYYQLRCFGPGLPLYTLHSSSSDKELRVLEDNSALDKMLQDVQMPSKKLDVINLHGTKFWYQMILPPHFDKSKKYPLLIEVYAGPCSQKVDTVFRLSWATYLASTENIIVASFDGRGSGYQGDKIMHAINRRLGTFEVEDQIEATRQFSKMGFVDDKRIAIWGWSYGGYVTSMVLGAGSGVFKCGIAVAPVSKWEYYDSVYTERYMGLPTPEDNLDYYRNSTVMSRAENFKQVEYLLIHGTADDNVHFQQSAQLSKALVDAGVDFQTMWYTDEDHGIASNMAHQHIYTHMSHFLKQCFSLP

With `CC[C@H](C)[C@H](NC(=O)[C@H](Cc1ccccc1)NC(=O)[C@H](CCC(=O)O)NC(=O)[C@H](CCCCN)NC(=O)[C@H](C)NC(=O)[C@H](C)NC(=O)[C@H](CCC(N)=O)NC(=O)CNC(=O)[C@H](CCC(=O)O)NC(=O)[C@H](CC(C)C)NC(=O)[C@H](Cc1ccc(O)cc1)NC(=O)[C@H](CO)NC(=O)[C@H](CO)NC(=O)[C@@H](NC(=O)[C@H](CC(=O)O)NC(=O)[C@H](CO)NC(=O)[C@@H](NC(=O)[C@H](Cc1ccccc1)NC(=O)[C@@H](NC(=O)CNC(=O)C(NC(=O)[C@H](C)NC(=O)[C@@H](N)Cc1c[nH]cn1)C(C)(C)C(=O)O)[C@@H](C)O)[C@@H](C)O)C(C)C)C(=O)N[C@@H](C)C(=O)N[C@@H](Cc1c[nH]c2ccccc12)C(=O)N[C@@H](CC(C)C)C(=O)N[C@H](C(=O)N[C@@H](CCCCN)C(=O)NCC(=O)N[C@@H](CCCNC(=N)N)C(N)=O)C(C)C` (some centres undefined) the Activity [1] was “Non-toxic”, the Activity [2] was “Non-toxic” and the Activity [3] was “Non-toxic”. For the same compound, the Activity [4] was “inactive”, the Activity [5] was “Active” and the Activity [6] was “Non-toxic”. For the same compound, the Activity [7] was “Non-toxic”, the Activity [8] was “Non-toxic” and the Activity [9] was 50%. For the same compound, the Stability [10] was “Stable”, the Activity [11] was “Non-toxic” and the Activity [12] was “Non-toxic”. The Activity [13] was “Non-toxic”, the Activity [14] was 45% and the Activity [15] was “Non-toxic”. For the same compound, the Activity [16] was “Non-toxic”, the Activity [17] was “Non-toxic” and the Activity [18] was “Non-toxic”.

Work on `CC(C)C[C@H](NC(=O)[C@@H]1CCCN1C(=O)[C@H](C)N)C(=O)N[C@@H](CO)C(=O)N[C@@H](Cc1c[nH]c2ccccc12)C(=O)N[C@@H](CO)C(=O)O` (H-APLSWS-OH) yielded a remaining at 0.5 h, 100 µM [19] of less than 70%.

`CC(C)C[C@H](NC(=O)[C@@H](N)CC(C)C)C(=O)N1CCC[C@H]1C(=O)N[C@@H](CCCNC(=N)N)C(=O)N[C@H](C(=O)N[C@@H](C)C(=O)N[C@@H](CC(N)=O)C(=O)NCC(=O)N[C@@H](CO)C(=O)N[C@@H](CO)C(=O)N[C@@H](Cc1ccccc1)C(=O)N[C@H](C(=O)N[C@H](C(=O)N[C@H](C(=O)O)C(C)C)[C@@H](C)O)C(C)C)C(C)C` (H-LLPRVANGSSFVTV-OH) was tested, and the half-life at 100 µM [20] was 24 min and the half-life at 100 µM [21] was 24 min.

In the case of `CC(C)[C@H](N)C(=O)N1CCC[C@H]1C(=O)NC(C(=O)N1CCC[C@H]1C(=O)N[C@@H](CCCNC(=N)N)C(N)=O)C(C)(C)C` (some centres undefined) (H-VP[ξTle]PR-NH2), the Ki [22] is reported as 4.5 µM and the Stability [10] is reported as “Stable”.

In the case of `CC(C)C[C@H](NC(=O)[C@@H](N)CC(C)C)C(=O)N1CCC[C@H]1C(=O)N[C@@H](CCCNC(=N)N)C(=O)NC(C(=O)N[C@@H](C)C(=O)N[C@@H](CC(N)=O)C(=O)NCC(=O)N[C@@H](CO)C(=O)N[C@@H](CO)C(=O)N[C@@H](Cc1ccccc1)C(=O)N[C@H](C(=O)N[C@H](C(=O)N[C@H](C(=O)O)C(C)C)[C@@H](C)O)C(C)C)C(C)(C)C` (some centres undefined) (H-LLPR[ξTle]ANGSSFVTV-OH), the Stability [23] is reported as “Stable”.
